Legend:
[1] = Cmax in Swiss albino mouse at 10 mg/kg, ip by LC/MS/MS method; type: ADME, organism-based; design: dose 10 mg/kg, route intraperitoneal; conditions: in vivo
Method in brief: (§1)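 Mouse pharmacokinetics after intravenous, oral or intraperitoneal dosing; plasma parameters derived were T1/2, Tmax, Cmax, AUClast, AUCinf, clearance, Vss and oral bioavailability F.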

[2] = Tmax in Swiss albino mouse at 10 mg/kg, ip by LC/MS/MS method; type: ADME, organism-based; conditions: in vivo; method in brief: as §1
[3] = target: Serine/threonine-protein kinase pim-2 (Homo sapiens, UniProt Q9P1W9); assay: Inhibition of recombinant full length GST-tagged human PIM2 expressed in baculovirus expression system by Z'-Lyte assay
Method in brief: (§2)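 IC50 against PIM1, PIM2, BTK and BMX determined with Z′-Lyte kinase activity assays.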

[4] = target: T1, Discoidin domain-containing receptor 2 (Homo sapiens, UniProt Q16832); assay: Inhibition of GST-tagged human DDR2 cytoplasmic domain (427 to 855 residues) expressed in baculovirus expression system by LanthaScreen assay
T1 sequence (Q16832 whole entry): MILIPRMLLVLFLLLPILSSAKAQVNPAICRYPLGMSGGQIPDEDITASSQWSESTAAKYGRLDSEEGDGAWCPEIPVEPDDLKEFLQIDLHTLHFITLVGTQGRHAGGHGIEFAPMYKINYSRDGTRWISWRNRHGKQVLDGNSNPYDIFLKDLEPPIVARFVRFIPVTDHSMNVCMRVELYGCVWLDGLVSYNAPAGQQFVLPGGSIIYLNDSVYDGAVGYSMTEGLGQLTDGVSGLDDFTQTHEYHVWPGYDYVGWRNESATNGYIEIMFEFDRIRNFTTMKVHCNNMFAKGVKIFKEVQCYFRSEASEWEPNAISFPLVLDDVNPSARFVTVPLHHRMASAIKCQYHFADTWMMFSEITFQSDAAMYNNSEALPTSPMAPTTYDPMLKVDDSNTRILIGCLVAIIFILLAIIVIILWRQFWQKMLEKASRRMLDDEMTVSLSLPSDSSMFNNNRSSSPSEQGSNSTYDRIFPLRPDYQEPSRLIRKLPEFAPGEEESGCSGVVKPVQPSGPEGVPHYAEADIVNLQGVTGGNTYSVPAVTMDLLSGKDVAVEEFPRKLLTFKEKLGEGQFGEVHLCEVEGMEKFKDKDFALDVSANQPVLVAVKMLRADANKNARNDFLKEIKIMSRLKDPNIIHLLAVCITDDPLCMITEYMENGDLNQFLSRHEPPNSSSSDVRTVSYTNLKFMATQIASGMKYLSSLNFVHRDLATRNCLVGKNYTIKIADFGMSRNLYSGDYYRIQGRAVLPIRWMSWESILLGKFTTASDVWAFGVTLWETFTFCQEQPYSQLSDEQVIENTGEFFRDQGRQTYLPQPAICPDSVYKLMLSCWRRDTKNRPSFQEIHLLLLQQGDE
Method in brief: (§3)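 IC50 against DDR1 and DDR2 determined with LanthaScreen binding assays.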

[5] = target: Serine/threonine-protein kinase pim-1 (Homo sapiens, UniProt P11309); assay: Inhibition of recombinant full length His-tagged human PIM1 expressed in baculovirus expression system by Z'-Lyte assay; method in brief: as §2
[6] = Cmax in Swiss albino mouse at 10 mg/kg, po by LC/MS/MS method; type: ADME, organism-based; design: dose 10 mg/kg, route oral; conditions: in vivo; method in brief: as §1
[7] = AUClast in Swiss albino mouse at 2 mg/kg, iv by LC/MS/MS method; type: ADME, organism-based; design: dose 2 mg/kg, route intravenous, time 0 - last; conditions: in vivo
[8] = tested on: dengue virus type 2; assay: Antiviral activity against Dengue virus serotype 2 replicon harboring GVD mutant infected in HuH7 cells assessed as reduction in viral RNA translation at 10 uM measured at 6 hrs post infection by luciferase reporter gene assay relative to control; type: functional; design: scale not given: the % may be the effect or the level left
Method in brief: (§4)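 Huh7 cells transfected with in vitro-transcribed nonreplicative DENV2(GVD) reporter replicon RNA, then treated immediately with compound at 2 or 10 μM. Intracellular firefly luciferase activity read 6 h post-transfection as a measure of RNA translation and expressed relative to DMSO-treated samples. Mean ± SD of experimental duplicates, n = 3 repeats.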

[9] = tested on: dengue virus type 2; assay: Antiviral activity against Dengue virus serotype 2 strain New Guinea C infected in HuH7 cells assessed as reduction in log-fold change by measuring focus forming unit at 2 uM measured at 24 hrs post infection by focus forming assay relative to control; type: functional, Thailand/NGS-C/1944
Method in brief: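 DENV2-infected Huh7 cells treated with compound at 2 or 10 μM. Infectious virus secreted into culture supernatants at 24 h post-infection/treatment was titred by focus-forming assay. Result expressed as log-fold change relative to DMSO treatment.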

[10] = Cytotoxicity against human HuH7 cells measured after 24 hrs by CellTiter-Glo luminescent cell viability assay; type: cell-based, Huh-7
Method in brief: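 DENV2-infected Huh7 cells treated across a concentration range; cell viability read 24 h later. CC50 (50% cytotoxicity) derived by non-linear regression; mean ± SD of experimental duplicates, n ≥ 2 repeats.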

[11] = AUC (infinity) in Swiss albino mouse at 10 mg/kg, ip by LC/MS/MS method; type: ADME, organism-based; design: dose 10 mg/kg, route intraperitoneal, time infinity; conditions: in vivo
[12] = tested on: dengue virus type 2; assay: Antiviral activity against Dengue virus serotype 2 replicon harboring GVD mutant infected in HuH7 cells assessed as reduction in viral RNA translation at 2 uM measured at 6 hrs post infection by luciferase reporter gene assay relative to control; type: functional; design: scale not given: the % may be the effect or the level left; method in brief: as §4
[13] = Half life in Swiss albino mouse at 2 mg/kg, iv by LC/MS/MS method; type: ADME, organism-based; conditions: in vivo; method in brief: as §1
[14] = AUC (infinity) in Swiss albino mouse at 10 mg/kg, po by LC/MS/MS method; type: ADME, organism-based; design: dose 10 mg/kg, route oral, time infinity; conditions: in vivo
[15] = Cmax in Swiss albino mouse at 2 mg/kg, iv by LC/MS/MS method; type: ADME, organism-based; design: dose 2 mg/kg, route intravenous; conditions: in vivo; method in brief: as §1
[16] = Half life in Swiss albino mouse at 10 mg/kg, po by LC/MS/MS method; type: ADME, organism-based; conditions: in vivo; method in brief: as §1
[17] = target: Epithelial discoidin domain-containing receptor 1 (Homo sapiens, UniProt Q08345); assay: Inhibition of GST-tagged human DDR1 catalytic domain (440 to 876 residues) expressed in baculovirus expression system by LanthaScreen assay; method in brief: as §3
[18] = Selectivity index, ratio of CC50 for cytotoxicity against human HuH7 to IC90 for antiviral activity against Dengue virus serotype 2 strain New Guinea C infected in HuH7 cells
Method in brief: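 Huh7 cells infected with DENV2, then treated across a concentration range. At 24 h, cell viability was measured, and secreted infectious virus was titrated by focus-forming assay. CC50 (50% cytotoxicity) and IC90 (1-log10 reduction in infectious progeny) were fitted by non-linear regression. Experimental duplicates, n ≥ 2 repeats.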

[19] = Oral bioavailability in Swiss albino mouse at 10 mg/kg by LC/MS/MS method; type: ADME, organism-based; conditions: in vivo; method in brief: as §1
[20] = Tmax in Swiss albino mouse at 50 mg/kg, ip by LC/MS/MS method; type: ADME, organism-based; conditions: in vivo; method in brief: as §1
[21] = AUC (infinity) in Swiss albino mouse at 2 mg/kg, iv by LC/MS/MS method; type: ADME, organism-based; design: dose 2 mg/kg, route intravenous, time infinity; conditions: in vivo
[22] = Clearance in Swiss albino mouse at 2 mg/kg, iv by LC/MS/MS method; type: ADME, organism-based; conditions: in vivo; method in brief: as §1
[23] = AUClast in Swiss albino mouse at 10 mg/kg, ip by LC/MS/MS method; type: ADME, organism-based; design: dose 10 mg/kg, route intraperitoneal, time 0 - last; conditions: in vivo
[24] = Tmax in Swiss albino mouse at 10 mg/kg, po by LC/MS/MS method; type: ADME, organism-based; conditions: in vivo; method in brief: as §1
[25] = Volume of distribution at steady state in Swiss albino mouse at 2 mg/kg, iv by LC/MS/MS method; type: ADME, organism-based; conditions: in vivo, read-out: Vdss; method in brief: as §1

Epithelial discoidin domain-containing receptor 1, sequence (Q08345 whole entry, the tested form may be a part): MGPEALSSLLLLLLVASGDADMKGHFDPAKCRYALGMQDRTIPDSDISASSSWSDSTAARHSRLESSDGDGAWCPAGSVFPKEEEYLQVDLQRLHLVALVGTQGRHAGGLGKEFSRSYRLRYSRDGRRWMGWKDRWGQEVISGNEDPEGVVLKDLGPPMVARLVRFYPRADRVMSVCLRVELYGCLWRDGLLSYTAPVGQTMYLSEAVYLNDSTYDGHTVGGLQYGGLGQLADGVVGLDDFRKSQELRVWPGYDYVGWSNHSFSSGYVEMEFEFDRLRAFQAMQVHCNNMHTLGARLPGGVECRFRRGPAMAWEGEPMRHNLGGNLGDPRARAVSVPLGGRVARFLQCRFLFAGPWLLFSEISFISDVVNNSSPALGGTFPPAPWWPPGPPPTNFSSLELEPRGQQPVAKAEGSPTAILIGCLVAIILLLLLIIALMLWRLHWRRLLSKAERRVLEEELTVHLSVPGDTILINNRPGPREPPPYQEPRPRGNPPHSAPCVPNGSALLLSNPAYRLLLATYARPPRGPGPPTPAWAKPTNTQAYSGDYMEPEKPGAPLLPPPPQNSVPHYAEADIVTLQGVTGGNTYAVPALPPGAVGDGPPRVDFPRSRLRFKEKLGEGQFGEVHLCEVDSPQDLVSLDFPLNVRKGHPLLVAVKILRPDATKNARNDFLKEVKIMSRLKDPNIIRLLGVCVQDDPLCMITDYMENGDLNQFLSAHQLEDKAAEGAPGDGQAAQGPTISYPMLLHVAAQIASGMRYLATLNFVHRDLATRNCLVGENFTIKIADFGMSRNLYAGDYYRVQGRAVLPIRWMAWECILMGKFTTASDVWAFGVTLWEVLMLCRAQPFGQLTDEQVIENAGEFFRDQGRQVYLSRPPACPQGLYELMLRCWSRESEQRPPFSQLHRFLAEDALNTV
Serine/threonine-protein kinase pim-2, sequence (Q9P1W9 whole entry): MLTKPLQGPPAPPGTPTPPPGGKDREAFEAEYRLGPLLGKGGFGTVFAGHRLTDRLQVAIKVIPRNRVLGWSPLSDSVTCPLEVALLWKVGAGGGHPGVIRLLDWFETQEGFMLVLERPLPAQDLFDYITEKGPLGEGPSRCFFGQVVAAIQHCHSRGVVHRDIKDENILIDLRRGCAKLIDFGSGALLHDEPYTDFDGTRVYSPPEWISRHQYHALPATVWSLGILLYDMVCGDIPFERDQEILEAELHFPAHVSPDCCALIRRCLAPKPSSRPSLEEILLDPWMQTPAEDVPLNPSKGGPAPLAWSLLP
Serine/threonine-protein kinase pim-1, sequence (P11309 whole entry): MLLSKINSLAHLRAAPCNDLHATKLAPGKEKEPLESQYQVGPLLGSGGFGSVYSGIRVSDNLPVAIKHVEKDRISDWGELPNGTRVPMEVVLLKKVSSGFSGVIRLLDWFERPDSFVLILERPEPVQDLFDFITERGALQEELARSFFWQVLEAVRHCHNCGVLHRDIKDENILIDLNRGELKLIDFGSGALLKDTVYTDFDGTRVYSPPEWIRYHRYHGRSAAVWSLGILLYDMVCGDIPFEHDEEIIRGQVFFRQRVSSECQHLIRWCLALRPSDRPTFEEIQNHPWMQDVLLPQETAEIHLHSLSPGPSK

With `Cc1ccc(-n2c(=O)ccc3ccc4ccc(-c5cnn(C)c5)cc4c32)cc1NC(=O)/C=C/CN(C)C` the Cmax [1] was 787 ng/mL, the Tmax [2] was 0.25 h and the IC50 [3] was > 10 µM. The IC50 [4] was > 10 µM, the IC50 [5] was 1.79 µM and the Cmax [6] was 40.4 ng/mL. For the same compound, the AUC(0-t) [7] was 161 ng·h/mL, the Activity [8] was 95% and the Activity [9] was 4 log10FFU/ml. For the same compound, the CC50 at 24 h [10] was 12 to 20 µM, the AUC(0-inf) [11] was 1210 ng·h/mL and the Activity [12] was 65%. It also gave a half-life [13] of 1.07 h, an AUC(0-inf) [14] of 118 ng·h/mL and a Cmax [15] of 462 ng/mL. The half-life [16] was 1.53 h, the IC50 [17] was 5.02 µM and the “Selectivity Index” value [18] was 35. For the same compound, the bioavailability [19] was 12%, the Tmax [20] was 4.8 min and the AUC(0-inf) [21] was 167 ng·h/mL. The clearance [22] was 199 mL/min/kg, the AUC(0-t) [23] was 1110 ng·h/mL and the Tmax [24] was 1 h. For the same compound, the Vd [25] was 9.58 L/kg.
